Test results as given in ChEMBL document CHEMBL1148516, “Design and evaluation of new antipsoriatic antedrug candidates having 16-en-22-oxa-vitamin D3 structures” (Bioorg Med Chem Lett, 2006).

Tests used:
[1] = target: T1, Vitamin D3 receptor (Gallus gallus) (UniProt O42392); test: Binding affinity to chick VDR
T1 sequence (whole entry): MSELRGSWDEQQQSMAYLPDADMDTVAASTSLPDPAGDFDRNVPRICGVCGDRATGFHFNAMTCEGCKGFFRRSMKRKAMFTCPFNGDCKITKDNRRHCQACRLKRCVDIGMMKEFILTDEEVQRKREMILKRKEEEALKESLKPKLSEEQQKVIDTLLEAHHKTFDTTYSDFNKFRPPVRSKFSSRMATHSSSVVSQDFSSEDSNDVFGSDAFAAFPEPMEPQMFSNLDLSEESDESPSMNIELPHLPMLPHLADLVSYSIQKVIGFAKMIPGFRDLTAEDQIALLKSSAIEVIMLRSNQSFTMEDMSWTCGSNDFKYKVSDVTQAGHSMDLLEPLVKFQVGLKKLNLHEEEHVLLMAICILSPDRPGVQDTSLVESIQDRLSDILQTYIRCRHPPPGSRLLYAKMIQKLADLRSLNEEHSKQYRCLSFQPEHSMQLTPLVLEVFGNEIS
In short: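 Receptor affinity is expressed as a percentage relative to calcitriol, set at 100%. Each value is the average of duplicate measurements.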

Mus musculus = test: Calcemic activity in percutaneously dosed mouse relative to control; type: functional
In short: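 Mice received a single percutaneous dose of test compound or vehicle, n = 3. Blood ionized Ca (mmol/L) was measured. Activity (%) = (analog Ca − vehicle Ca)/vehicle Ca × 100.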

Keratinocyte = test: Antiproliferative activity against human keratinocyte assessed as inhibition of [3H]TdR uptake; type: functional, cell-based
Homo sapiens = organism: Homo sapiens; test: Clearance in human liver S9 fraction; type: ADME
In short: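 Compound was incubated with human liver S9 in the presence of NADPH. The elimination rate was taken from the time course of compound concentration in the reaction mixture. Clearance is given as mL/min/mg S9 protein, mean of two experiments.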

[2] = Clearance in rat at 1000 ug/kg, iv; type: ADME, organism-based; settings: in vivo, 1 mg/kg
In short: (§1)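 Rats were dosed intravenously at 10 µg/kg or 1000 µg/kg. Total clearance (mL/h/kg) is the mean of 3–4 rats.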

[3] = Clearance in rat at 10 ug/kg, iv; type: ADME, organism-based; settings: in vivo, 0.01 mg/kg; in short: as §1

Structure (SMILES) | Activity [1] [%] | CL (Homo sapiens) [µL/min/mg] | clearance [2] [mL/min/kg] | clearance [3] [mL/min/kg] | Blood ionized calcium (Mus musculus) [mmol/L] | IC50 (Keratinocyte) [µM]
C=C1/C(=C\C=C2/CCC[C@]3(C)C([C@H](C)OCC(=O)OC(C)(C)C)=CCC23)C[C@@H](O)C[C@@H]1O (some centres not stated) | 40.1 | – | – | – | 1.65 | 0.0089
C=C1/C(=C\C=C2/CCC[C@]3(C)C([C@H](C)OCC(=O)OC(C)(CC)CC)=CCC23)C[C@@H](O)C[C@@H]1O (some centres not stated) | 45.1 | 1421 | 94.8 | – | 1.57 | 0.0008
C=C1/C(=C\C=C2/CCC[C@]3(C)[C@@H]([C@H](C)OCCC(C)(C)O)CC[C@@H]23)C[C@@H](O)C[C@@H]1O [MAXACALCITOL] | 20 | 7 | – | 20.9 | 2.6 | 0.0226
C=C1/C(=C\C=C2/CCC[C@]3(C)C([C@H](C)O)=CCC23)C[C@@H](O)C[C@@H]1O (some centres not stated) | 0.32 | – | – | – | 1.4 | > 1
C=C1/C(=C\C=C2/CCC[C@@]3(C)C2CC[C@@H]3[C@H](C)CCC(=O)OC(C)(C)C)C[C@@H](O)C[C@@H]1O (some centres not stated) | – | – | – | – | 1.77 | 0.017
C=C1/C(=C\C=C2/CCC[C@]3(C)C([C@H](C)OCCC(C)(C)O)=CCC23)CC(O)CC1O (single isomer, unassigned) | – | – | – | – | 2.16 | 0.0504
C=C1/C(=C\C=C2/CCC[C@]3(C)[C@@H]([C@H](C)CCCC(C)(C)O)CC[C@@H]23)C[C@@H](O)C[C@@H]1O | 100 | – | – | – | – | –
C=C1/C(=C\C=C2/CCC[C@@]3(C)C2CC[C@@H]3[C@H](C)OCC(=O)OC(C)(C)C)C[C@@H](O)C[C@@H]1O (some centres not stated) | – | – | – | – | 1.49 | 0.0884

Now from value to compound, other results behind:

Activity [1] [%] | CL (Homo sapiens) [µL/min/mg] | clearance [2] [mL/min/kg] | clearance [3] [mL/min/kg] | Structure (SMILES) | Blood ionized calcium (Mus musculus) [mmol/L] | IC50 (Keratinocyte) [µM]
0.04 | – | – | – | C=C1/C(=C\C=C2/CCC[C@]3(C)C([C@H](C)OCC(=O)O)=CCC23)C[C@@H](O)C[C@@H]1O (some centres not stated) | 1.38 | > 1
22.2 | – | – | – | C=C1/C(=C\C=C2/CCC[C@]3(C)C([C@H](C)OCC(=O)NC(C)(C)C)=CCC23)C[C@@H](O)C[C@@H]1O (some centres not stated) | 2.16 | 0.0044
34.4 | 278 | 131 | – | C=C1/C(=C\C=C2/CCC[C@]3(C)C([C@H](C)OCC(=O)NCC(F)(F)C(F)(F)F)=CCC23)C[C@@H](O)C[C@@H]1O (some centres not stated) | 1.58 | 0.0019
18 | – | – | – | C=C1/C(=C\C=C2/CCC[C@]3(C)C([C@H](C)OCC(=O)NCC(C)(C)C)=CCC23)C[C@@H](O)C[C@@H]1O (some centres not stated) | 1.82 | 0.0174
